Among the data in paper PMC9476207 (ACS Omega, 2022) are activity values, retold here.

What all share (assay): NCI-60 single-dose antiproliferative screen
What all share (type): cell-based

One test relates to MDA-MB-231 ATCC. The conditions noted are these: Homo sapiens, MDA-MB-231, 48 h, read-out: growth percent. In outline: (§1)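 NCI-60 protocol. Lines were grown in RPMI 1640 with 5% FBS and 2 mM L-glutamine, plated and incubated 24 h at 37 °C; time-zero plates were TCA-fixed. The test compound was dissolved in DMSO, diluted in medium with 50 μg/mL gentamicin and given once at a final 10^-5 M (DMSO control) for 48 h. Cells were fixed with cold TCA (1 h, 4 °C) and stained with 0.4% SRB in 1% acetic acid for 10 min. Dye was dissolved in 10 mM Trizma base and read at 515 nm. Growth percent was calculated from time-zero, test and control ODs.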

The subject of another test is NCI-H23. As to conditions: Homo sapiens, NCI-H23, 48 h, read-out: growth percent. In outline: as §1
The test system of the next test is SK-MEL-2. The conditions noted are these: Homo sapiens, SK-MEL-2, 48 h, read-out: growth percent. An outline of the steps:
(§2)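 Cells grown in RPMI 1640 with 5% FBS and 2 mM L-glutamine, plated and held 24 h at 37 °C; time-zero plates TCA-fixed. DMSO stocks were diluted in gentamicin-containing medium to a final 10^-5 M, with a DMSO-only control. Exposure 48 h, 5% CO2. Adherent cells TCA-fixed 1 h at 4 °C, stained with 0.4% SRB, solubilised in 10 mM Trizma base, read at 515 nm. Growth percent derived from ODtzero, ODtest and ODctrl.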

In another test the test system is SW-620. The conditions noted are these: Homo sapiens, SW-620, 48 h, read-out: growth percent. In outline:
as §2

Another test relates to K-562. The conditions noted are these: Homo sapiens, K562, 48 h, read-out: growth percent. In outline: as §1
A further test concerns SNB-75. The conditions noted are these: Homo sapiens, SNB-75, 48 h, read-out: growth percent. In outline:
as §2

The next test relates to HT29. As to conditions: Homo sapiens, HT-29, 48 h, read-out: growth percent. In outline:
as §1

The next test relates to A549/ATCC. As to conditions: Homo sapiens, A549, 48 h, read-out: growth percent. An outline of the steps:
as §1

Another test concerns UACC-62. As to conditions: Homo sapiens, UACC-62, 48 h, read-out: growth percent. An outline of the steps: as §2
Another test deals with MCF-7. The conditions noted are these: Homo sapiens, MCF7, 48 h, read-out: growth percent. In outline:
as §1

A further test deals with IGROV1. As to conditions: Homo sapiens, IGROV-1, 48 h, read-out: growth percent. An outline of the steps: as §1
The test system of the next test is KM12. As to conditions: Homo sapiens, KM12, 48 h, read-out: growth percent. An outline of the steps:
as §1

Another test deals with SR. The conditions noted are these: Homo sapiens, 48 h, read-out: growth percent. An outline of the steps: as §2
Another test deals with UACC-257. The conditions noted are these: Homo sapiens, UACC-257, 48 h, read-out: growth percent. An outline of the steps: as §2
In a further test the test system is ACHN. The conditions noted are these: Homo sapiens, 48 h, read-out: growth percent. In outline: as §1
Another test deals with SF-539. The conditions noted are these: Homo sapiens, SF-539, 48 h, read-out: growth percent. An outline of the steps:
as §2

In another test the test system is CCRF-CEM. As to conditions: Homo sapiens, 48 h, read-out: growth percent. In outline: as §1
The subject of the next test is HCC-2998. The conditions noted are these: Homo sapiens, HCC 2998, 48 h, read-out: growth percent. An outline of the steps:
as §1

For another test, the system named is SK-MEL-28. The conditions noted are these: Homo sapiens, SK-MEL-28, 48 h, read-out: growth percent. An outline of the steps: as §2
Another test relates to BT-549. As to conditions: Homo sapiens, BT-549, 48 h, read-out: growth percent. An outline of the steps: as §1

As to `COc1cc(CNC(=O)CCCC/C=C/C(C)C)ccc1OCc1cn(-c2ccc(Br)cc2)nn1` [14k, (E)-N-(4-((1-(4-Bromophenyl)-1H-1,2,3-triazol-4-yl)methoxy)-3-methoxybenzyl)-8-methylnon-6-enamide], the activity at 10 µM in the test on MDA-MB-231 ATCC was determined as 71.3%; in the test with NCI-H23, 70.2%; in the test on SK-MEL-2, 95.2%; in the test with SW-620 it was 94.7%; in the test on K-562 it was 59.2%; in the test on SNB-75, 90.9%. For the same compound, the activity at 10 µM stood at 98.1% in the test on HT29; 88.5% in the test with A549/ATCC; 63% with UACC-62; 76.2% with MCF-7; 72.7% in the test with IGROV1; 94.3% with KM12. Besides, the activity at 10 µM with SR amounted to 67.2%; in the test on UACC-257 it was 90.5%; in the test on ACHN it was 87.7%; with SF-539, 92.4%; in the test with CCRF-CEM, 94.2%; with HCC-2998, 88.8%. Moreover, the activity at 10 µM in the test with SK-MEL-28 came to 100%; in the test with BT-549, 88.1%.
`CCc1ccc(-n2cc(COc3ccc(CNC(=O)CCCC/C=C/C(C)C)cc3OC)nn2)cc1` [14o, (E)-N-(4-((1-(4-Ethylphenyl)-1H-1,2,3-triazol-4-yl)methoxy)-3-methoxybenzyl)-8-methylnon-6-enamide]: the activity at 10 µM in the test with MDA-MB-231 ATCC came out at 88%; in the test on NCI-H23, 89.5%; with SK-MEL-2 it was 95.2%; with SW-620, 103%; in the test with K-562, 78.6%; with SNB-75, 92.6%. Besides, the activity at 10 µM with HT29 came to 109%; in the test on A549/ATCC it was 88.3%; in the test with UACC-62, 71.4%; in the test with MCF-7, 102%; in the test on IGROV1, 102%; with KM12 it was 100%. Moreover, the activity at 10 µM turned out to be 87.5% in the test with SR; 86.4% with UACC-257; 104% with SF-539; 86.8% in the test with CCRF-CEM; 99.7% in the test on HCC-2998; 115% in the test on SK-MEL-28. For the same compound, the activity at 10 µM in the test on BT-549 was determined as 99.1%.
Consider `COc1cc(CNC(=O)CCCC/C=C/C(C)C)ccc1OCc1cn(-c2cc(OC)c(OC)c(OC)c2)nn1` [14m, (E)-N-(3-Methoxy-4-((1-(3,4,5-trimethoxyphenyl)-1H-1,2,3-triazol-4-yl)methoxy)benzyl)-8-methylnon-6-enamide], for which the activity at 10 µM worked out at 92.7% in the test on MDA-MB-231 ATCC; 90.1% in the test with NCI-H23; 97.6% in the test on SK-MEL-2; 102% in the test with SW-620; 79.7% in the test with K-562; 95.2% in the test with SNB-75. In addition, the activity at 10 µM came out at 87.2% with HT29; 91% with A549/ATCC; 87.8% with UACC-62; 102% in the test on MCF-7; 103% in the test on IGROV1; 103% in the test with KM12. Moreover, the activity at 10 µM with SR was found to be 86.6%; in the test with UACC-257, 93.6%; in the test with SF-539 it was 92%; in the test with CCRF-CEM, 96.3%; in the test on HCC-2998, 91.8%; with SK-MEL-28, 108%. Further, the activity at 10 µM in the test with BT-549 was determined as 79.1%.
`COc1cc(CNC(=O)CCCC/C=C/C(C)C)ccc1OCc1cn(-c2ccc(C(F)(F)F)cc2)nn1` [14g, (E)-N-(3-Methoxy-4-((1-(4-(trifluoromethyl)phenyl)-1H-1,2,3-triazol-4-yl)methoxy)benzyl)-8-methylnon-6-enamide]: the activity at 10 µM in the test with MDA-MB-231 ATCC was found to be 75.2%; with NCI-H23 it was 94.6%; in the test on SK-MEL-2 it was 95.1%; in the test with SW-620 it was 41.3%; in the test with K-562, 76.3%; in the test with SNB-75 it was 49.7%. The activity at 10 µM in the test with HT29 was determined as 79%; with A549/ATCC, 49%; in the test with UACC-62, 84.3%; in the test on MCF-7, 80.7%; in the test on IGROV1, 58.7%; in the test on KM12 it was 81.2%. The activity at 10 µM in the test with SR is 70.4%; in the test with UACC-257 it was 98.2%; in the test on SF-539, 81.9%; with CCRF-CEM it was 68.8%; in the test on HCC-2998 it was 94.8%; in the test with SK-MEL-28 it was 107%. Moreover, the activity at 10 µM in the test on BT-549 was determined as 80.4%.
As for `COc1cc(CNC(=O)CCCC/C=C/C(C)C)ccc1OCc1cn(-c2ccccc2OC)nn1` [14l, (E)-N-(3-Methoxy-4-((1-(2-methoxyphenyl)-1H-1,2,3-triazol-4-yl)methoxy)benzyl)-8-methylnon-6-enamide], the activity at 10 µM in the test on MDA-MB-231 ATCC came to 95.8%; in the test on NCI-H23, 96%; in the test on SK-MEL-2, 89.8%; in the test with SW-620, 97%; with K-562, 76.1%; in the test on SNB-75 it was 103%. In addition, the activity at 10 µM was determined as 98.7% in the test with HT29; 86% with A549/ATCC; 75.1% with UACC-62; 98.2% in the test on MCF-7; 104% with IGROV1; 98.2% in the test with KM12. Further, the activity at 10 µM is 77.4% in the test on SR; 85.2% in the test with UACC-257; 106% in the test with SF-539; 83.7% in the test with CCRF-CEM; 117% with HCC-2998; 116% in the test with SK-MEL-28. Further, the activity at 10 µM in the test on BT-549 came out at 93.1%.
`COc1cc(CNC(=O)CCCC/C=C/C(C)C)ccc1OCc1cn(-c2ccc(Cl)c(Cl)c2)nn1` [14d, (E)-N-(4-((1-(3,4-Dichlorophenyl)-1H-1,2,3-triazol-4-yl)methoxy)-3-methoxybenzyl)-8-methylnon-6-enamide]: the activity at 10 µM in the test on MDA-MB-231 ATCC turned out to be 87.3%; in the test on NCI-H23 it was 93.2%; in the test on SK-MEL-2, 108%; in the test with SW-620, 96.1%; with K-562, 77.1%; in the test with SNB-75, 79.1%. In addition, the activity at 10 µM in the test with HT29 amounted to 99.4%; in the test on A549/ATCC, 85.9%; in the test on UACC-62 it was 75.6%; with MCF-7 it was 95.3%; with IGROV1, 104%; with KM12, 100%. Besides, the activity at 10 µM stood at 78.9% in the test on SR; 89.2% with UACC-257; 96.1% in the test on SF-539; 84.7% in the test on CCRF-CEM; 98.1% in the test on HCC-2998; 104% in the test on SK-MEL-28. Also, the activity at 10 µM with BT-549 is 91.8%.
